Results reported in ChEMBL document CHEMBL1158478, “Synthesis and biological evaluation of guanidino compounds endowed with subnanomolar affinity as competitive inhibitors of maize polyamine oxidase” (J Med Chem, 2009).
pKi: −log10 of the molar value. Activity calls are given as the source filed them. The rule behind the calls is not given here.

Key:
Polyamine oxidase 1 = target: T1, Polyamine oxidase 1 (Zea mays, UniProt O64411); experiment: Inhibition of maize PAO at pH 6.5 by spectrophotometry-based Dixon plot method
T1 sequence (O64411 whole entry): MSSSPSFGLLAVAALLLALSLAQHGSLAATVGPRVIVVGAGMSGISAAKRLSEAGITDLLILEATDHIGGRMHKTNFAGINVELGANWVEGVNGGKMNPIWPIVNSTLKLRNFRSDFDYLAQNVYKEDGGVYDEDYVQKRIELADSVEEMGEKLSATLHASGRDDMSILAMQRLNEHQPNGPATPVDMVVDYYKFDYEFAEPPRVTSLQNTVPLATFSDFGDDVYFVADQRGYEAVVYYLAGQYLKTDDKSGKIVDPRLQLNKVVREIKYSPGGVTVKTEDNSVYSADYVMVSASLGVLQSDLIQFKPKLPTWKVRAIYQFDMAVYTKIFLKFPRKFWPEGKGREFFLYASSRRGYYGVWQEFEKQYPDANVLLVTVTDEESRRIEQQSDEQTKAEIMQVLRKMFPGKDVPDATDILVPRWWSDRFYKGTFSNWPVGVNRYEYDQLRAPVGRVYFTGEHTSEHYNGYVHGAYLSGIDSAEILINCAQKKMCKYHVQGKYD
Procedure, shortened: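 H₂O₂ was detected by peroxidase-coupled 4-aminoantipyrine/3,5-dichloro-2-hydroxybenzenesulfonate adduct at 515 nm. Ki was obtained by the Dixon method. Mean of three experiments, each in duplicate.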

HeLa [1] = experiment: Antiproliferative activity against human HeLa cells at 1 uM after 48 hrs by MTT assay; assay type: functional, cell-based
Procedure, shortened: (§1)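 Cells seeded at 2.5 × 10³ cells/well in DMEM with 10% FBS and allowed to adhere. They were then exposed to the test compound (0.1-10 μM) for 24, 48, 72 and 96 h. MTT reduction was read at 550 nm, and viability was taken as OD treated / OD untreated control × 100. At least three independent experiments, compared by two-way ANOVA.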

U373 MG [2] = experiment: Cytostatic activity in human U373MG cells at 1 uM after 72 hrs by trypan blue assay; assay type: functional, cell-based; conditions: U-373MG ATCC
Procedure, shortened: (§2)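 Cells seeded in DMEM with 10% FBS at 2.5 × 10³ cells/well and allowed to adhere. They were then incubated with or without 1 μM compound for 0, 24, 48, 72 and 96 h. Trypan blue exclusion was used: unstained cells were counted twice in a Neubauer chamber, in duplicate, and reported as living cell number (×10⁷). At least three independent runs, with two-way ANOVA against control.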

HeLa [3] = experiment: Antiproliferative activity against human HeLa cells at 1 uM after 96 hrs by MTT assay; assay type: functional, cell-based; procedure, shortened: as §1
HeLa [4] = experiment: Cytostatic activity in human HeLa cells at 1 uM after 72 hrs by trypan blue assay; assay type: functional, cell-based; procedure, shortened: as §2
U373 MG [5] = experiment: Cytostatic activity in human U373MG cells at 1 uM after 96 hrs by trypan blue assay; assay type: functional, cell-based; conditions: U-373MG ATCC; procedure, shortened: as §2
U-373MG ATCC [6] = experiment: Antiproliferative activity against human U373MG cells at 1 uM after 96 hrs by MTT assay; assay type: functional, cell-based; procedure, shortened: as §1
HeLa [7] = experiment: Cytostatic activity in human HeLa cells at 1 uM after 48 hrs by trypan blue assay; assay type: functional, cell-based; procedure, shortened: as §2
U-373MG ATCC [8] = experiment: Cytotoxicity against human U373MG cells at 10 uM after 24 to 96 hrs by MTT assay; assay type: functional, cell-based; procedure, shortened: as §1
HeLa [9] = experiment: Antiproliferative activity against human HeLa cells at 1 uM after 72 hrs by MTT assay; assay type: functional, cell-based; procedure, shortened: as §1
U-373MG ATCC [10] = experiment: Antiproliferative activity against human U373MG cells at 1 uM after 72 hrs by MTT assay; assay type: functional, cell-based; procedure, shortened: as §1
HeLa [11] = experiment: Cytostatic activity in human HeLa cells at 1 uM after 96 hrs by trypan blue assay; assay type: functional, cell-based; procedure, shortened: as §2
U-373MG ATCC [12] = experiment: Antiproliferative activity against human U373MG cells at 1 uM after 48 hrs by MTT assay; assay type: functional, cell-based; procedure, shortened: as §1
U373 MG [13] = experiment: Cytostatic activity in human U373MG cells at 1 uM after 48 hrs by trypan blue assay; assay type: functional, cell-based; conditions: U-373MG ATCC; procedure, shortened: as §2
HeLa [14] = experiment: Cytotoxicity against human HeLa cells at 10 uM after 24 to 96 hrs by MTT assay; assay type: functional, cell-based; procedure, shortened: as §1

| SMILES | pKi (Polyamine oxidase 1) | other results |
| --- | --- | --- |
| N=C(N)NCCCCN [AGMATINE] | 5.52 |  |
| CC(C)=CCNC(=N)NCCCNCCCN | 5.92 |  |
| CC(C)=CCNC(N)=NCCCCN=C(N)N | 6.15 |  |
| NCCCCCCCCN [DIAMINOOCTANE] | 6.52 |  |
| NCCCCCN=C(N)NCC1CC1 | 5.59 |  |
| C=CCNC(=N)NCCCCN | 6.89 |  |
| C#CCNC(=N)NCCCCN | 6.60 |  |
| CC(C)=CCNC(=N)NCCCCN | 7.82 |  |
| NCCCCN=C(N)Nc1ccc(F)cc1 | 6.20 |  |
| CC(C)=CCNC(=N)NCCCCCCN | 7.66 |  |
| N=C(N)NCCCCCCCCNCCCCCCCCNC(=N)N [IMINOCTADIENE] | 8.12 |  |
| CC(C)=CCN=C(N)NCCCCN=C(N)NCC=C(C)C | 5.82 |  |
| COc1cccc(CNC(N)=NCCCCCN)c1 | 5.94 |  |
| N=C(NCCCCCN)NCCC1CCCCC1 | 5.76 |  |
| CC(C)=CCNC(N)=Nc1ccc(CN)cc1 | 4.74 |  |
| NCCCCCN=C(N)NC/C=C/c1ccccc1 | 5.82 |  |

The next lines start with results.

| pKi (Polyamine oxidase 1) | SMILES | other results |
| --- | --- | --- |
| 8.00 | CC(C)=CCNC(=N)NCCCCCN |  |
| 8.77 | CC(C)=CCN=C(N)NCCCCCCCCNCCCCCCCCN=C(N)NCC=C(C)C |  |
| 10.10 | N=C(N)NCCCCCCCCNCCCCCCCCNC(=N)NCC1CC1 | Activity (HeLa [1]): Active; Activity (U373 MG [2]): Active; Activity (HeLa [3]): Active; Activity (HeLa [4]): Active; Activity (U373 MG [5]): Active; Activity (U-373MG ATCC [6]): Active; Activity (HeLa [7]): Active; Activity (U-373MG ATCC [8]): Active; Activity (HeLa [9]): Active; Activity (U-373MG ATCC [10]): Active; Activity (HeLa [11]): Active; Activity (U-373MG ATCC [12]): Active; Activity (U373 MG [13]): Active; Activity (HeLa [14]): Active |
| 8.52 | CC(C)=CCNC(N)=NCCCCCCCCNCCCCCCCCN=C(N)N |  |
| 9.15 | C#CCNC(N)=NCCCCCCCCNCCCCCCCCN=C(N)N |  |
| 9.00 | NC(N)=NCCCCCCCCNCCCCCCCCN=C(N)NCc1ccccc1 |  |
| 9.30 | C=C(C)CCNC(N)=NCCCCCCCCNCCCCCCCCN=C(N)N |  |
| 8.96 | C/C=C/CNC(=N)NCCCCCCCCNCCCCCCCCNC(=N)N |  |
